The source made the active and inactive calls. The rule behind the calls is not given here.

The values below come from ChEMBL document CHEMBL1145405, “Synthesis, biochemical, and cellular evaluation of farnesyl monophosphate prodrugs as farnesyltransferase inhibitors” (J Med Chem, 2007).

Assay [1] deals with Protein farnesyltransferase (Rattus norvegicus). As to the kind of experiment: Inhibition of farnesyltransferase assessed as farnesylation of Dansyl-GCVLS peptide.
The next assay deals with STS-26T. Put plainly: Growth inhibition of human STS-26T cells at 1 to 5 uM after 24 hrs. It counts as functional, cell-based. Put shortly: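 STS-26T cultures were plated in medium with 5% FBS and dosed about 24 h later at 1, 3 or 5 µM, alone or with 1 µM lovastatin, against a DMSO vehicle. Cells were harvested at various times by trypsinization and counted with a hemocytometer; viability was judged by trypan blue exclusion. Values are means ± SD of three culture dishes.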

A short description of assay [2]: Cell cycle arrest in human STS-26T cells assessed as accumulation in G2/M phase at 1 uM after 24 hrs. The assay is classed as functional, cell-based. Put shortly: (§1)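 STS-26T cells were grown in RPMI-1640 with 5% FBS and penicillin/streptomycin at 37 °C under 5% CO2. About 24 h after plating, cells were treated with 1 µM compound, alone or with 1 µM lovastatin, against a DMSO control. After 24 h, DNA content was read by flow cytometry (at least 10^4 events). G1, S and G2/M percentages of the nonapoptotic population came from histogram fitting.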

A short description of assay [3]: Cell cycle arrest in human STS-26T cells assessed as accumulation in G1 phase at 1 uM after 24 hrs. The assay is classed as functional, cell-based. Put shortly: as §1
Assay [4] can be described thus: Apoptosis in human STS-26T cells at 1 uM after 24 hrs. It counts as functional.
The nature of assay [5]: Cell cycle arrest in human STS-26T cells assessed as accumulation in S phase at 1 uM after 24 hrs. The assay is classed as functional, cell-based. Put shortly: as §1

Usually IC50 stands for the point on the concentration scale where inhibition reaches its midpoint. `CC(C)=CCC/C(C)=C/CC/C(=C/COP(=O)(O)O)CC=C(C)C`: the IC50 in assay [1] was 5000 nM.

With `CC(C)=CCC/C(C)=C/CC/C(=C/COP(=O)(OCc1ccc([N+](=O)[O-])o1)N(C)CCCCCl)CC=C(C)C` (centres undefined), the result in the assay on STS-26T was inactive.

Take `CC[C@H](C)C(=O)O[C@H]1C[C@@H](C)C=C2C=C[C@H](C)[C@H](CC[C@@H]3C[C@@H](O)CC(=O)O3)[C@H]21` [LOVASTATIN]: the Activity was 10% in assay [2], 53% in assay [3], 0.3% in assay [4] and 37% in assay [5].

Regarding `C=CC/C(=C\COP(=O)(O)O)CC/C=C(\C)CCC=C(C)C`, the IC50 in assay [1] came to 13 nM.

On to `CC(C)=CCC/C(C)=C/CC/C(=C/COP(=O)(O)O)C(C)(C)C`, for which the IC50 in assay [1] was 16 nM.

With `C=CC/C(=C\COP(=O)(OCc1ccc([N+](=O)[O-])o1)N(C)CCCCCl)CC/C=C(\C)CCC=C(C)C` (centres undefined), the Activity in assay [2] was 12%; in assay [3], 48%; in assay [4] it was 0.5%; in assay [5], 40%. Further, in the assay with STS-26T, the result was inactive.

With `CC(C)=CCC/C(C)=C/CC/C(=C/COP(=O)(OCc1ccc([N+](=O)[O-])o1)N(C)CCCCCl)C(C)(C)C` (centres undefined), in the assay with STS-26T, the outcome was inactive.
